Source: ChEMBL document CHEMBL1133682, “New arylpiperazine derivatives as antagonists of the human cloned 5-HT(4) receptor isoforms” (J Med Chem, 2000)

What was measured:
[1] = target: T1, 5-hydroxytryptamine receptor 4 (Homo sapiens, UniProt Q13639); test: Binding affinity was determined against cloned 5-hydroxytryptamine 4E receptor isoform expressed in C6 glial cells incubated with 0.2 nM [3H]GR-113808; type: cell-based
[2] = target: T1, 5-hydroxytryptamine receptor 4; test: Binding affinity was determined against cloned 5-hydroxytryptamine 4B receptor isoform expressed in COS-7 cells; type: cell-based
[3] = target: T1, 5-hydroxytryptamine receptor 4; test: ,Antagonism of stimulation of 5-hydroxytryptamine receptor on the L-type calcium current (I Ca) in isolated human atrial myocytes; type: functional, cell-based, Cardiac atrium
[4] = target: T1, 5-hydroxytryptamine receptor 4; test: Binding affinity was determined against cloned 5-hydroxytryptamine 4C receptor isoform expressed in COS-7 cells; type: cell-based
[5] = target: T1, 5-hydroxytryptamine receptor 4; test: Binding affinity was determined against cloned 5-hydroxytryptamine 4D receptor isoform expressed in COS-7 cells; type: cell-based
[6] = target: T1, 5-hydroxytryptamine receptor 4; test: Concentration required to produce half-maximal response against 5-hydroxytryptamine receptor on the L-type calcium current (I Ca) in isolated human atrial myocytes; type: cell-based, Cardiac atrium
How it was run: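 Whole-cell patch clamp on enzymatically dissociated human atrial myocytes, room temperature (19–25 °C); Cs-based internal, pCa 8.5; I_Ca at 0 mV every 8 s, peak minus current at end of 400-ms pulse.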

[7] = target: T1, 5-hydroxytryptamine receptor 4; test: Binding affinity was determined against cloned 5-hydroxytryptamine 4A receptor isoform expressed in COS-7 cells; type: cell-based

T1 sequence (Q13639 whole entry, canonical isoform): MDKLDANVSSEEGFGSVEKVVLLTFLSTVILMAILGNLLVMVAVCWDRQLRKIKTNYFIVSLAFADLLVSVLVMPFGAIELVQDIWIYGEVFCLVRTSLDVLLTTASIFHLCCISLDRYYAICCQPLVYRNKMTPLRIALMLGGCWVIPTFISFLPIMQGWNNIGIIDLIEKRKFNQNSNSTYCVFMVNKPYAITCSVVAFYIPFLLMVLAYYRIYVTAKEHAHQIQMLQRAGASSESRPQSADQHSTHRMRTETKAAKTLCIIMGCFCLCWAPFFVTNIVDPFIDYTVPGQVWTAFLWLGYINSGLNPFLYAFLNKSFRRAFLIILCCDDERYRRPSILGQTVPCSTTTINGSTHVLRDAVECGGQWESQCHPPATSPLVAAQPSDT

## COc1cc(N)c(Cl)cc1C(=O)OCCN1CCN(c2ccccc2OC)CC1
[1]
  Ki: 64 nM

## COc1cc(N)c(Cl)cc1C(=O)OCCN1CCN(c2cnccn2)CC1
[1]
  Ki: 1.4 nM

## COc1cc(N)c(Cl)cc1C(=O)OCCN1CCN(c2ncccn2)CC1
[2]
  Ki: 8.1 nM
[3]
  Kd: 0.7 nM
[1]
  Ki: 1 nM
[4]
  Ki: 2.47 nM
[5]
  Ki: 7.03 nM
[6]
  EC50: 4.5 nM
[7]
  Ki: 3.5 nM

## CCOC(=O)N1CCN(CCOC(=O)c2cc(Cl)c(N)cc2OC)CC1
[1]
  Ki: 23 nM

## COc1cc(N)c(Cl)cc1C(=O)OCCN1CCN(c2ccncc2)CC1
[1]
  Ki: 3.5 nM

## COc1cc(N)c(Cl)cc1C(=O)OCCN1CCN(c2cccc3ccccc23)CC1
[1]
  Ki: > 1000 nM

## COc1cc(N)c(Cl)cc1C(=O)OCCN1CCN(c2ccccc2)CC1
[2]
  Ki: 55 nM
[1]
  Ki: 14.3 nM
[4]
  Ki: 12.5 nM
[5]
  Ki: 32 nM
[7]
  Ki: 23 nM

## COc1cc(N)c(Cl)cc1C(=O)OCCN1CCN(c2ccc(Cl)cc2)CC1
[1]
  Ki: 715 nM

## COc1cc(N)c(Cl)cc1C(=O)OCCN1CCNCC1
[1]
  Ki: > 1000 nM

## COc1cc(N)c(Cl)cc1C(=O)OCCN1CCN(c2ccccc2Cl)CC1
[1]
  Ki: 296 nM

## COc1cc(N)c(Cl)cc1C(=O)OCCN1CCN(c2cnc(Cl)nc2)CC1
[1]
  Ki: 9.8 nM

## COc1cc(N)c(Cl)cc1C(=O)OCCN1CCN(c2ccncn2)CC1
[1]
  Ki: 9.2 nM

## COc1cc(N)c(Cl)cc1C(=O)OCCN1CCN(C(=O)OC(C)(C)C)CC1
[1]
  Ki: > 1000 nM

## COc1cc(N)c(Cl)cc1C(=O)OCCN1CCN(c2cccc(Cl)c2)CC1
[1]
  Ki: 162 nM

## COc1cc(N)c(Cl)cc1C(=O)OCCCN1CCN(c2ccccc2)CC1
[1]
  Ki: 11.5 nM

## COc1cc(N)c(Cl)cc1C(=O)OCCN1CCN(c2ccc(Cl)nn2)CC1
[1]
  Ki: 2 nM

## COc1cc(N)c(Cl)cc1C(=O)OCCN1CCN(c2cccc(C(F)(F)F)c2)CC1
[1]
  Ki: 199 nM

## COc1cc(N)c(Cl)cc1C(=O)OCCN1CCN(c2cccnn2)CC1
[1]
  Ki: 1.4 nM

## COc1cc(N)c(Cl)cc1C(=O)OCCN1CCN(c2ccccn2)CC1
[1]
  Ki: 1.5 nM

## COc1cc(N)c(Cl)cc1C(=O)OCCN1CCN(c2ccc(F)cc2)CC1
[1]
  Ki: 23.1 nM

## COc1cccc(N2CCN(CCOC(=O)c3cc(Cl)c(N)cc3OC)CC2)c1
[1]
  Ki: 3 nM

## COc1cc(N)c(Cl)cc1C(=O)OCCN1CCN(C)CC1
[1]
  Ki: > 1000 nM

## Cn1cc(C(=O)OCC2CCN(CCNS(C)(=O)=O)CC2)c2ccccc21
[1]
  Ki: 0.1 nM

## COc1ccc(N2CCN(CCOC(=O)c3cc(Cl)c(N)cc3OC)CC2)cc1
[1]
  Ki: 17.7 nM

## COc1cc(N)c(Cl)cc1C(=O)OCCN1CCN(Cc2ccccc2)CC1
[1]
  Ki: 240 nM

## COc1cc(N)c(Cl)cc1C(=O)OCCN1CCN(c2ccccc2F)CC1
[1]
  Ki: 16.8 nM
